Source: article PMC12392337 (Archives of toxicology, 2022)
Like-named read-outs stand apart in the source and are kept apart here.

Tests used:
[1] = test system: CYP2A6-expressing TK6 cells; assay: Relative cytotoxicity; type: cell-based, human; conditions: for cytotoxicity at the highest concentration tested: 24 h, data not shown
[2] = test system: CYP2A6-expressing TK6 cells; assay: MultiFlow DNA damage assay, γH2A.X formation; type: cell-based, human; conditions: for BMD50 for γH2A.X induction: Bayesian benchmark dose modeling, model-averaged, CES 0.5, 24-h treatment
[3] = test system: CYP2A6-expressing TK6 cells; assay: MultiFlow DNA damage assay, nuclear P53; type: cell-based, human; conditions: 24 h; for nuclear P53 response (in words): concentrations studied; for increase in nuclear P53 vs vehicle control: 100 μM
[4] = test system: CYP2A6-expressing TK6 cells; assay: In vitro micronucleus assay; type: cell-based, human; conditions: for %MN response (in words): NDIPA and NDBA at concentrations up to 1 mM; for BMD50 for MN frequency: Bayesian benchmark dose modeling, model-averaged, CES 0.5, 24-h treatment; for genotoxic potency relative to NMPA (BMD50 estimates, both endpoints): MN and γH2A.X BMD50 in CYP2A6-expressing TK6 cells, fold weaker than NMPA
[5] = test system: CYP2A6-expressing TK6 cells; assay: Cell cycle analysis; type: cell-based, human; conditions: 24 h; for percentage of cells in G2/M phase: vehicle controls 21.6%
[6] = test system: TK6 cells transduced with CYP2A6, 1A1, 2E1, and 3A4; assay: NDBA level in cell culture medium by UPLC-MS/MS; type: in vitro ADME, human; conditions: 12.5 μM, 24 h; CYP2A6, 1A1, 2E1, and 3A4 expressed in TK6 cells
Procedure, shortened: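 Cells were incubated 24 h with 12.5 μM test compound; wild-type cells in medium with rat or hamster S9 served as a metabolism reference. Medium was protein-precipitated with acetonitrile, centrifuged 12,000 × g for 5 min and run on C18 UPLC at 40 °C with a water/acetonitrile gradient (0.1% formic acid). Detection was ESI+ MRM at m/z 159.1 > 57.3 (LOD 6.8 nM), expressed relative to wild-type-cell medium (100%).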

[7] = test system: TK6 cells expressing CYP1A1; assay: In vitro micronucleus assay; type: cell-based, human; conditions: without S9; positive control B(a)P at 1 μM
[8] = test system: TK6 cells expressing CYP2E1; assay: In vitro micronucleus assay; type: cell-based, human; conditions: without S9; positive control NDMA at 10 μM
[9] = test system: TK6 cells expressing CYP3A4; assay: In vitro micronucleus assay; type: cell-based, human; conditions: without S9; positive control lasiocarpine at 0.5 μM
[10] = test system: human HepG2 cells overexpressing CYP2A6; assay: MN assay in HepG2 cells; type: cell-based; conditions: Supplementary Fig. 1
[11] = test system: TK6 cells expressing CYP2A6; assay: TK and HPRT gene mutation test; type: cell-based, human; conditions: Supplementary Table 1
TK6 cells = assay: NDBA distribution between medium and cell lysate by UPLC-MS/MS; type: in vitro ADME, human; conditions: Supplementary Fig. 2
bacteria = conditions: cited from earlier work
[12] = test system: Salmonella typhimurium expressing human CYP2A6; conditions: cited from earlier work
rats = conditions: cited from earlier work
[13] = 20 °C; no reference given; cited from earlier work
[14] = test system: Chinese hamster V79 cells; conditions: exogenous microsomal activation system; ref Kuroki et al. 1977; cited from earlier work
wild-type TK6 cells = assay: MultiFlow DNA damage assay, γH2A.X formation; type: cell-based, human; conditions: positive control at 25 and 50 ng/ml

## CCCCN(CCCC)N=O [NDBA, N-nitrosodibutylamine]
[1]; 1 mM, CYP2A6-expressing TK6 cells
  relative nuclei count: 50%
[2]
  BMD50 for γH2A.X induction: could not be estimated
[3]
  nuclear P53 response (in words): did not cause an increase
[4]; 24 h
  %MN response (in words): did not cause any significant increase
[4]
  BMD50 for MN frequency: could not be estimated
[5]; 1 mM
  G2/M phase cell cycle arrest (in words): did not cause G2/M phase cell cycle arrest
  percentage of cells in G2/M phase (in words): decreased
  percentage of cells in the sub-G1 phase (in words): significantly increased
[6]
  metabolism of NDBA (amount in medium vs wild-type TK6 cells): did not efficiently metabolize NDBA
[7]
  MN formation (in words): no effect
[8]
  MN formation (in words): no effect
[9]
  MN formation (in words): no effect
[10]
  %MN frequencies (in words): did not increase %MN frequencies
[11]
  TK or HPRT gene mutations (in words): did not induce TK or HPRT gene mutations
TK6 cells
  NDBA in the cell culture medium (in words): most of the NDBA remains in the cell culture medium
  amount of NDBA in the cell lysate (in words): only a very limited amount of NDBA is found in the cell lysate
bacteria; ref Bonfanti et al. 1990
  Ames test result: positive
bacteria; with metabolic activation by rodent S9, ref Inami et al. 2009
  Ames test result: positive
[12]; ref Fujita and Kamataki 2001
  mutagenicity in the Ames test with metabolic activation by CYP2A6 or CYP1A1: mutagenic

## CCN(CC)N=O [NDEA, N-nitrosodiethylamine]
[1]; CYP2A6-expressing TK6 cells
  cytotoxicity at the highest concentration tested: 15–30%
[2]; 6.25 μM (lowest concentration tested), 24 h
  γH2A.X increase over control: 1.5 fold
[2]; 100 μM, 24 h
  γH2A.X fluorescence signal increase over the controls: 2.7 fold
[3]
  increase in nuclear P53 vs vehicle control: 1.7 fold
  lowest observed adverse effect level (LOAEL) for nuclear P53 increase: 25 µM
  nuclear P53 response (in words): concentration-dependent increases
[4]; 100 μM, 24 h
  increase in %MN: 2.6 fold
[4]; 24 h
  %MN response (in words): concentration-dependent increases
[4]
  genotoxic potency relative to NMPA (BMD50 estimates, both endpoints): more than tenfold less genotoxic
[5]; 100 μM
  percentage of cells in G2/M phase: 25.1%
[5]
  G2/M phase cell cycle arrest (in words): resulted in G2/M phase cell cycle arrest
  percentage of cells in S phase (in words): concurrent decrease
bacteria; ref Aiub et al. 2003
  Ames test result: positive

## CC(C)N(N=O)C(C)C [NDIPA, N-nitrosodiisopropylamine]
[1]; concentrations up to 1 mM, cell line not given
  cytotoxicity: not cytotoxic
[2]
  BMD50 for γH2A.X induction: could not be estimated
[3]
  nuclear P53 response (in words): did not cause an increase
[4]; 24 h
  %MN response (in words): did not cause any significant increase
[4]
  BMD50 for MN frequency: could not be estimated
rats; 25 mg/kg dosing group, ref Lijinsky and Taylor 1979
  mean tumor induction period: 770 days
rats; 50 mg/kg dosing group, ref Lijinsky and Taylor 1979
  mean tumor induction period: 430 days
rats; Sprague–Dawley rats, ref Lijinsky and Taylor 1979
  carcinogenicity: weak carcinogen

## CN(C)N=O [NDMA, N-nitrosodimethylamine, reference compound]
[8]
  MN formation (in words): significant increases in MN formation
bacteria; ref Aiub et al. 2003
  Ames test result: positive
[13]
  vapor pressure: > 1 mm Hg

## CCN(N=O)C(C)C [NEIPA, N-nitrosoethylisopropylamine]
[1]; CYP2A6-expressing TK6 cells
  cytotoxicity at the highest concentration tested: 15–30%
[2]; 24 h treatment with nitrosamine
  γH2A.X response (in words): concentration-dependent increase
[3]
  increase in nuclear P53 vs vehicle control: 1.5 fold
  lowest observed adverse effect level (LOAEL) for nuclear P53 increase: 12.5 µM
  nuclear P53 response (in words): concentration-dependent increases
[4]; 100 μM, 24 h
  increase in %MN: 3.6 fold
[4]; 24 h
  %MN response (in words): concentration-dependent increases
[4]
  genotoxic potency relative to NMPA (BMD50 estimates, both endpoints): more than tenfold less genotoxic
[5]; 100 μM
  percentage of cells in G2/M phase: 27.0%
[5]
  G2/M phase cell cycle arrest (in words): resulted in G2/M phase cell cycle arrest
  percentage of cells in S phase (in words): concurrent decrease

## CN(CCCC(=O)O)N=O [NMBA, N-nitroso-N-methyl-4-aminobutanoic acid]
[1]; CYP2A6-expressing TK6 cells
  cytotoxicity at the highest concentration tested: 15–30%
[2]; 24 h, increased signals only above this concentration
  concentration producing increased γH2A.X signals: above 100 μM
[3]
  nuclear P53 response (in words): did not cause an increase
[4]; 24 h
  %MN response (in words): concentration-dependent increases
[4]
  genotoxic potency relative to NMPA (BMD50 estimates, both endpoints): more than 100 fold
[5]; 400 μM
  percentage of cells in G2/M phase: 24.3%
[5]
  G2/M phase cell cycle arrest (in words): resulted in G2/M phase cell cycle arrest
  percentage of cells in S phase (in words): concurrent decrease
rats; rats, large doses in drinking water, ref Lijinsky et al. 1983
  carcinogenicity: caused only bladder cancer

## CN(N=O)c1ccccc1 [NMPA, N-nitrosomethylphenylamine]
[1]; CYP2A6-expressing TK6 cells
  cytotoxicity at the highest concentration tested: 15–30%
[2]; 0.625 μM, 24 h
  γH2A.X increase over control: 1.3 fold
[2]
  BMD50 for γH2A.X induction: 1.1 µM
[3]
  lowest observed adverse effect level (LOAEL) for nuclear P53 increase: 1.25 µM
  nuclear P53 response (in words): concentration-dependent increases
[4]; 2.5 μM, 24 h
  increase in %MN: 2.0 fold
[4]; 10 μM (highest concentration tested), 24 h
  %MN in treated cells relative to controls: 2.8 fold
[4]; 24 h
  %MN response (in words): concentration-dependent increases
[4]
  BMD50 for MN frequency: 2.2 µM
[5]; 10 μM
  percentage of cells in G2/M phase: 32.9%
[5]
  G2/M phase cell cycle arrest (in words): resulted in G2/M phase cell cycle arrest
  percentage of cells in S phase (in words): concurrent decrease
bacteria; ref Koepke et al. 1990
  mutagenicity in a standard Ames test: not mutagenic
[12]; ref Kushida et al. 2000
  mutagenicity in Salmonella typhimurium expressing human CYP2A6: mutagenic
[14]
  mutagenicity in V79 cells: not mutagenic
rats; rats, ref Kroeger-Koepke et al. 1983
  carcinogenicity: potent esophageal carcinogen
[13]
  vapor pressure: > 1 mm Hg

## C/C=C(/C)C(=O)O[C@H]1CCN2CC=C(COC(=O)[C@@](O)([C@H](C)OC)C(C)(C)O)[C@H]12 [lasiocarpine, Lasiocarpine, reference compound]
[9]
  MN formation (in words): significant increases in MN formation

## CO[C@@]12[C@H](COC(N)=O)C3=C(C(=O)C(C)=C(N)C3=O)N1C[C@@H]1N[C@@H]12 [mitomycin C, reference compound]
[2]; positive control at 25 and 50 ng/ml
  γH2A.X response (in words): robust increase
wild-type TK6 cells
  γH2A.X response (in words): robust increase
